Test results reported in ChEMBL document CHEMBL1129639, “Synthesis and cardiotonic activity of novel pyrimidine derivatives: crystallographic and quantum chemical studies” (J Med Chem, 1996).

Key:
Cavia porcellus [1] = species on record: Cavia porcellus; assay: Effect on the contractile force of spontaneously beating atria from Reserpine-treated guinea pigs as percentage variation from the control at concentration of 10E-3 M; assay type: functional
How it was run: (§1)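 Atria from reserpine-treated guinea pigs (reserpine 2 mg/kg ip, 48 and 24 h before death; only tyramine-unresponsive preparations used). Bath solution at 29 °C, gassed 95% O2/5% CO2, pH 7.5, resting tension […]. After 90 min equilibration, compound added cumulatively, 5 min per concentration. Isometric developed-tension amplitude or beating rate given as % variation from untreated control. Mean ± SEM, 6-10 assays.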

Cavia porcellus [2] = species on record: Cavia porcellus; assay: Effect on the frequency rate of spontaneously beating atria from Reserpine-treated guinea pigs as percentage variation from the control at concentration of 10E-4 M; assay type: functional; how it was run: as §1
Cavia porcellus [3] = species on record: Cavia porcellus; assay: Compound was evaluated for its effect on the frequency rate of spontaneously beating atria from Reserpine-treated guinea pigs as percentage variation from the control at concentration of 3 x 10E-5 M; assay type: functional; how it was run: as §1
Cavia porcellus [4] = species on record: Cavia porcellus; assay: Effect on the frequency rate of spontaneously beating atria from Reserpine-treated guinea pigs as percentage variation from the control at concentration of 10E-5 M; assay type: functional; how it was run: as §1
Cavia porcellus [5] = species on record: Cavia porcellus; assay: Effect on the contractile force of spontaneously beating atria from Reserpine treated guinea pigs as percentage variation from the control at concentration of 10E-4 M; assay type: functional; how it was run: as §1
Cavia porcellus [6] = species on record: Cavia porcellus; assay: Effect on the contractile force of spontaneously beating atria from Reserpine-treated guinea pigs as percentage variation from the control at concentration of 10E-5 M; assay type: functional; how it was run: as §1
Cavia porcellus [7] = species on record: Cavia porcellus; assay: Effect on the frequency rate of spontaneously beating atria from Reserpine-treated guinea pigs as percentage variation from the control at concentration of 10E-6 M; assay type: functional; how it was run: as §1
Cavia porcellus [8] = species on record: Cavia porcellus; assay: Effect on the contractile force of spontaneously beating atria from Reserpine-treated guinea pigs as percentage variation from the control at concentration of 3 x 10E-5 M; assay type: functional; how it was run: as §1
Cavia porcellus [9] = species on record: Cavia porcellus; assay: Compound was evaluated for its effect on the frequency rate of spontaneously beating atria from Reserpine-treated guinea pigs as percentage variation from the control at concentration of 3 x 10E-4 M; assay type: functional; how it was run: as §1
Cavia porcellus [10] = species on record: Cavia porcellus; assay: Effect on the contractile force of spontaneously beating atria from Reserpine-treated guinea pigs as percentage variation from the control at concentration of 3 x 10E-6 M; assay type: functional; how it was run: as §1
Cavia porcellus [11] = species on record: Cavia porcellus; assay: Effect on the contractile force of spontaneously beating atria from Reserpine-treated guinea pigs as percentage variation from the control at concentration of 3 x 10E-4 M; assay type: functional; how it was run: as §1
Cavia porcellus [12] = species on record: Cavia porcellus; assay: Effect on the frequency rate of spontaneously beating atria from Reserpine-treated guinea pigs as percentage variation from the control at concentration of 10E-3 M; assay type: functional; how it was run: as §1
Cavia porcellus [13] = species on record: Cavia porcellus; assay: Effect on the contractile force of spontaneously beating atria from Reserpine-treated guinea pigs as percentage variation from the control at concentration of 10E-6 M; assay type: functional; how it was run: as §1
Cavia porcellus [14] = species on record: Cavia porcellus; assay: Compound was evaluated for its effect on the frequency rate of spontaneously beating atria from Reserpine-treated guinea pigs as percentage variation from the control at concentration of 3 x 10E-6 M; assay type: functional; how it was run: as §1
Cavia porcellus [15] = species on record: Cavia porcellus; assay: Inotropic effect in electrically driven left atrium from reserpine-treated guinea pigs at concentration of 10E-3 M; assay type: functional, Cardiac atrium
How it was run: (§2)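 Electrically driven left atrium from reserpine-treated guinea pigs (tyramine-unresponsive), 29 °C, pH 7.5, resting tension […], 90 min equilibration. Compound dissolved in DMSO and added cumulatively, 5 min per step. Where used, adenosine deaminase was preincubated 20 min, and basal force was taken after ADA addition. Developed tension given as % change over control. Mean ± SEM of six assays.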

Cavia porcellus [16] = species on record: Cavia porcellus; assay: Inotropic effect in electrically driven left atrium from reserpine-treated guinea pigs at concentration of 3 x 10E-6 M; assay type: functional, Cardiac atrium; how it was run: as §2
Cavia porcellus [17] = species on record: Cavia porcellus; assay: Inotropic effect in electrically driven left atrium from reserpine-treated guinea pigs at concentration of 10E-4 M; assay type: functional, Cardiac atrium; how it was run: as §2
Cavia porcellus [18] = species on record: Cavia porcellus; assay: Inotropic effect in electrically driven left atrium from reserpine-treated guinea pigs at concentration of 3 x 10E-5 M; assay type: functional, Cardiac atrium; how it was run: as §2
Cavia porcellus [19] = species on record: Cavia porcellus; assay: Inotropic effect in electrically driven left atrium from reserpine-treated guinea pigs at concentration of 10E-6 M; assay type: functional, Cardiac atrium; how it was run: as §2
Cavia porcellus [20] = species on record: Cavia porcellus; assay: Inotropic effect in electrically driven left atrium from reserpine-treated guinea pigs at concentration of 3 x 10E-4 M; assay type: functional, Cardiac atrium; how it was run: as §2
Cavia porcellus [21] = species on record: Cavia porcellus; assay: Inotropic effect in electrically driven left atrium from reserpine-treated guinea pigs at concentration of 10E-5 M; assay type: functional, Cardiac atrium; how it was run: as §2

Compound | Variation (Cavia porcellus [1]) [%] | Variation (Cavia porcellus [2]) [%] | Variation (Cavia porcellus [3]) [%] | Variation (Cavia porcellus [4]) [%] | Variation (Cavia porcellus [5]) [%] | Variation (Cavia porcellus [6]) [%] | Variation (Cavia porcellus [7]) [%] | Variation (Cavia porcellus [8]) [%] | Variation (Cavia porcellus [9]) [%] | Variation (Cavia porcellus [10]) [%] | Variation (Cavia porcellus [11]) [%] | Variation (Cavia porcellus [12]) [%] | Variation (Cavia porcellus [13]) [%] | Variation (Cavia porcellus [14]) [%] | further results
CN(C)c1nccc(Cc2ccccc2)n1 | -57.09 | -3.03 | 3.03 | 3.03 | -32.51 | 9.18 | 0 | 3.17 | -9.09 | 10.71 | -46.99 | -12.12 | 6.43 | 0 | –
CCOC(=O)c1cnc(N(C)C)nc1C(=O)OCC | -100 | -40.77 | -7.41 | -4.76 | -48.31 | 0.54 | 0 | -5.33 | -55.55 | 2.18 | -76.47 | -100 | 0 | 0 | –
CCCc1ccnc(N(C)C)n1 | -91.86 | -52.63 | -31.58 | -26.31 | -64.06 | 3.15 | 0 | -10.63 | -52.63 | 7.18 | -73.58 | -52.63 | 0 | -5.29 | –
Nc1cc(-c2ccncc2)c[nH]c1=O [INAMRINONE] | 23.12 | 6.25 | 1.5 | 0 | 10.22 | 0.52 | 0 | 4.5 | 7.2 | 0 | 19.03 | 9.87 | 0 | 0 | –
Cc1[nH]c(=O)c(C#N)cc1-c1ccncc1 [MILRINONE] | 31.09 | 34.16 | 27.09 | 15.22 | 37.77 | 16.31 | 0 | 30.32 | 42.85 | 0 | 45.62 | 37.2 | 0 | 0 | Variation (Cavia porcellus [15]): 42.89%; Variation (Cavia porcellus [16]): 9.31%; Variation (Cavia porcellus [17]): 35.61%; Variation (Cavia porcellus [18]): 22.81%; Variation (Cavia porcellus [19]): 0%; Variation (Cavia porcellus [20]): 45.61%; Variation (Cavia porcellus [21]): 13.25%
